What is called Tmax is the time at which the peak concentration occurs. One may read the Cmax as the highest concentration seen after dosing.

Molecules are shown by their SMILES.

A short description of data set [1]: Intrinsic clearance in human liver microsomes assessed per mg protein by LC-MS/MS analysis. It counts as ADME, Microsome.
A short description of data set [2]: Half life in mouse liver microsomes. It counts as ADME, Microsome. Background: Liver microsomes are vesicles of endoplasmic reticulum, rich in cytochrome P450 enzymes.
Data set [3] is described as follows: Half life in mouse plasma. It counts as ADME, cell-free.
Data set [4] is described as follows: Permeability in human Caco2 cells. It counts as ADME, cell-based. The following applies: caco-2. (Caco-2 monolayers are a common model of the intestinal barrier.)
The nature of data set [5]: Intrinsic clearance in rat hepatocytes assessed per million cells by LC-MS/MS analysis. It counts as ADME, cell-based, Hepatocyte.
Data set [6] in a line: Tmax in Balb/c mouse at 10 mg/kg, ip by LC-MS/MS analysis. It counts as ADME, organism-based. Conditions: in vivo. In a few lines: (§1)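 BALB/c mice, n=3, single 10 mg/kg intraperitoneal dose. Blood (50 μL) taken by retro-orbital bleed at 0.083, 0.25, 0.5, 1, 2, 4, 8 and 24 h post-dose. Plasma levels measured by LC-MS-MS. Brain and plasma levels from sparse sampling at 0.5 and 4 h; LLOQ 9.77 ng/mL.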

Data set [7] can be described thus: Cmax in Balb/c mouse at 10 mg/kg, ip measured after 1 hr by LC-MS/MS analysis. It counts as ADME, organism-based. On the set-up: route intraperitoneal, dose 10 mg/kg, time 1 hrs. The following applies: in vivo. In a few lines:
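BALB/c mice (n=3) received a single 10 mg/kg intraperitoneal dose. Retro-orbital blood samples were taken at 0.083, 0.25, 0.5, 1, 2, 4, 8 and 24 h post-dose, and plasma levels were quantified by LC-MS-MS. Cmax is the mean of the three animals, read from the plasma concentration–time profile.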

Data set [8] in a line: Drug level in Balb/c mouse brain at 10 mg/kg, ip measured after 0.5 hrs by LC-MS/MS analysis. It counts as ADME, organism-based. The following applies: in vivo, BLD = below limit of detection. In a few lines: as §1

As for `Cn1cc(-c2cnc3[nH]cc(-c4ccc5nonc5c4)c3c2)cn1`, in data set [1], the CLint came to 88 µL/min/mg.

Compound `Cn1cc(-c2cnc3[nH]cc(-c4ccc(Cl)cc4)c3c2)cn1` had a CLint in data set [1] of 57 µL/min/mg.

For the compound `Cc1ccc(S(=O)(=O)n2cc(-c3cccc(C#N)c3)c3cc(-c4cnn(C)c4)cnc32)cc1`, the CLint in data set [1] came to 15 µL/min/mg.

`CN1CCC(n2cc(-c3cnc4[nH]cc(-c5cccc(C#N)c5)c4c3)cn2)CC1`: the CLint in data set [1] was 17 µL/min/mg.

In turn, `Cn1cc(-c2ccc3[nH]cc(-c4cccc(C#N)c4)c3c2)cn1` yielded a CLint in data set [1] of 190 µL/min/mg.

Turning to `Cc1nn(C)cc1-c1cnc2[nH]cc(-c3cccc(C#N)c3)c2c1`, in data set [1], the CLint was 250 µL/min/mg.

Regarding `Cn1cc(-c2cnc3[nH]cc(C4CCN(C(=O)OC(C)(C)C)C4)c3c2)cn1` (configuration not stated), in data set [1], the CLint came to 180 µL/min/mg.

`Cn1cc(-c2cnc3[nH]cc(-c4cc(F)cc(C#N)c4)c3c2)cn1`: in data set [1], the CLint came out at 91 µL/min/mg.

In turn, `Cn1cc(-c2cnc3[nH]cc(-c4cccc([N+](=O)[O-])c4)c3c2)cn1` yielded a CLint in data set [1] of 14 µL/min/mg.

In data set [1], `COc1ccc(-c2c[nH]c3ncc(-c4cnn(C)c4)cc23)cc1` showed a CLint of 180 µL/min/mg.

As to `N#Cc1cccc(-c2c[nH]c3ncc(-c4cnn(C5CCOCC5)c4)cc23)c1`, the CLint in data set [1] is 46 µL/min/mg.

Take `N#Cc1cccc(-c2n[nH]c3ncc(-c4cnn(C5CCOCC5)c4)cc23)c1`: in data set [1], the CLint is 42 µL/min/mg.

In data set [1], `N#Cc1cccc(-c2c[nH]c3ncc(-c4cncnc4)cc23)c1` came in with a CLint of 31 µL/min/mg.

In data set [1], `Cn1cc(-c2cnc3[nH]cc(-c4ccc(C#N)cc4)c3c2)cn1` showed a CLint of 51 µL/min/mg.

In data set [1], `Cn1cc(-c2cnc3[nH]cc(-c4ccc(F)c(F)c4)c3c2)cn1` came in with a CLint of 90 µL/min/mg.

Turning to `Cn1cc(-c2cnc3c(c2)c(-c2cccc(C#N)c2)cn3C)cn1`, in data set [1], the CLint is 180 µL/min/mg.

Take `Cn1cc(-c2cnc3[nH]cc(-c4ccnc(C#N)c4)c3c2)cn1`: the CLint in data set [1] was determined as 190 µL/min/mg.

Regarding `Cn1cc(-c2cnc3[nH]cc(-c4cccnc4)c3c2)cn1`, the CLint in data set [1] was 90 µL/min/mg.

For `N#Cc1cccc(-c2c[nH]c3ncc(-c4cnn(C5CCNCC5)c4)cc23)c1`, the t1/2 was 0.567 h in data set [2] and above 2 h in data set [3]. In addition, in data set [1], the CLint was below 3 µL/min/mg. In addition, the permeability entry in data set [4] is “Permeable”. Further, the CLH in data set [5] is 19 µL/min. Further, in data set [6], the Tmax stood at 1 h. Also, the Cmax in data set [7] came out at 4413.3 ng/mL. Moreover, the Drug uptake result in data set [8] is “Bld”.

For `c1nc2[nH]cc(C3CCCNC3)c2cc1-c1cnn(C2CCOCC2)c1` (configuration not stated), in data set [1], the CLint was below 3 µL/min/mg.

In turn, `Cn1cc(-c2cnc3[nH]cc(-c4cccc(F)c4)c3c2)cn1` registered a CLint in data set [1] of 110 µL/min/mg.

`N#Cc1cccc(-c2c[nH]c3ncc(-c4ccncc4)cc23)c1` yielded a CLint in data set [1] of 160 µL/min/mg.

The compound `Cn1cc(-c2cnc3[nH]cc(C4CCCNC4)c3c2)cn1` (configuration not stated) registered a CLint in data set [1] below 3 µL/min/mg.

The compound `Cn1cc(-c2cnc3[nH]cc(-c4ccc(O)cc4)c3c2)cn1` returned a CLint in data set [1] of 50 µL/min/mg.

`Cn1cc(-c2cnc3[nH]cc(-c4ccccc4)c3c2)cn1` returned a CLint in data set [1] of 200 µL/min/mg.

Take `COc1cccc(-c2c[nH]c3ncc(-c4cnn(C)c4)cc23)c1`: the CLint in data set [1] is above 300 µL/min/mg.

In data set [1], `N#Cc1cccc(-c2c[nH]c3ncc(N4CCCC4)cc23)c1` came in with a CLint of 50 µL/min/mg.

`Cn1cc(-c2cnc3[nH]cc(C4CCCN(C(=O)OC(C)(C)C)C4)c3c2)cn1` (configuration not stated): the CLint in data set [1] was above 300 µL/min/mg.

The compound `CN1CCN(c2cnc3[nH]cc(-c4cccc(C#N)c4)c3c2)CC1` gave a CLint in data set [1] of 44 µL/min/mg.

Consider `CS(=O)(=O)c1ccc(Nc2cnc3[nH]cc(-c4cccc(C#N)c4)c3c2)cc1`, for which, in data set [1], the CLint was determined as 33 µL/min/mg.

As to `Cn1cc(-c2cnc3[nH]cc(-c4ccc5[nH]ccc5c4)c3c2)cn1`, in data set [1], the CLint was found to be 300 µL/min/mg.

The compound `Cn1cc(-c2cnc3[nH]cc(C4CCNC4)c3c2)cn1` (configuration not stated) came in with a CLint in data set [1] below 3 µL/min/mg.

The compound `Cc1nn(C)c(C)c1-c1cnc2[nH]cc(-c3cccc(C#N)c3)c2c1` showed a CLint in data set [1] of 300 µL/min/mg.

In data set [1], `Cc1ccc(-c2c[nH]c3ncc(-c4cnn(C)c4)cc23)cc1` returned a CLint of 130 µL/min/mg.

In data set [1], `N#Cc1cccc(-c2c[nH]c3ncc(-c4cn[nH]c4)cc23)c1` yielded a CLint of 290 µL/min/mg.

Take `Cn1cc(-c2cnc3[nH]ccc3c2)cn1`: the CLint in data set [1] is above 300 µL/min/mg.

The compound `CS(=O)(=O)c1ccc(-c2cnc3[nH]cc(-c4cccc(C#N)c4)c3c2)cc1` yielded a CLint in data set [1] of 30 µL/min/mg.

In data set [1], `CS(=O)(=O)N1CCN(c2cnc3[nH]cc(-c4cccc(C#N)c4)c3c2)CC1` gave a CLint of 32 µL/min/mg.

On to `Cn1cc(-c2cnc3[nH]cc(-c4ccncc4)c3c2)cn1`, for which, in data set [1], the CLint was found to be 39 µL/min/mg.

`CC(C)(C)OC(=O)N1CCN(c2cnc3[nH]cc(-c4cccc(C#N)c4)c3c2)CC1`: the CLint in data set [1] worked out at 94 µL/min/mg.

As to `Cn1cc(-c2cnc3[nH]cc(-c4ccccc4C#N)c3c2)cn1`, in data set [1], the CLint is 200 µL/min/mg.

Regarding `Cn1cc(-c2cnc3[nH]cc(-c4ccc(F)c(C#N)c4)c3c2)cn1`, the CLint in data set [1] is 64 µL/min/mg.

In the case of `Cn1cc(-c2cnc3[nH]cc(C4CCNCC4)c3c2)cn1`, in data set [1], the CLint is 3 µL/min/mg.

Turning to `Cn1cc(Nc2cnc3[nH]cc(-c4cccc(C#N)c4)c3c2)cn1`, in data set [1], the CLint turned out to be 15 µL/min/mg.

In turn, `CN1CCCN(c2cnc3[nH]cc(-c4cccc(C#N)c4)c3c2)CC1` gave a CLint in data set [1] of 82 µL/min/mg.

Turning to `Cn1cc(-c2cnc3[nH]cc(-c4cccc(C#N)c4)c3c2)cn1`, the CLint in data set [1] was found to be 190 µL/min/mg.

Take `Cc1c(-c2cnn(C)c2)cnc2[nH]cc(-c3cccc(C#N)c3)c12`: the CLint in data set [1] was 210 µL/min/mg.

For the compound `Cn1cc(-c2c[nH]c3ncc(-c4cccc(C#N)c4)cc23)cn1`, in data set [1], the CLint is 300 µL/min/mg.

The compound `CC(C)(C)OC(=O)N1CCC(n2cc(-c3cnc4[nH]cc(-c5cccc(C#N)c5)c4c3)cn2)CC1` showed a CLint in data set [1] of 91 µL/min/mg.

For the compound `Cn1cc(-c2cnc3[nH]cc(-c4ccccc4F)c3c2)cn1`, the CLint in data set [1] came to 150 µL/min/mg.

As for `Cn1cc(-c2cnc3[nH]cc(-c4ccc(Cl)c(Cl)c4)c3c2)cn1`, the CLint in data set [1] is 51 µL/min/mg.

On to `Cn1cc(-c2cnc3[nH]cc(-c4ccc(C(=O)O)cc4)c3c2)cn1`, for which, in data set [1], the CLint was below 3 µL/min/mg.

For the compound `Cn1cc(-c2cnc3[nH]cc(-c4ccc(F)cc4)c3c2)cn1`, the CLint in data set [1] came to 130 µL/min/mg.

In turn, `c1cc(-c2c[nH]c3ncc(-c4cnn(C5CCOCC5)c4)cc23)ccn1` returned a CLint in data set [1] of 29 µL/min/mg.

As to `Cn1cc(-c2cnc3[nH]cc(C4CCN(C(=O)OC(C)(C)C)CC4)c3c2)cn1`, in data set [1], the CLint came to 300 µL/min/mg.

Compound `Cn1cc(-c2cnc3[nH]cc(-c4ccc(C(N)=O)cc4)c3c2)cn1` displayed a CLint in data set [1] of 14 µL/min/mg.

Regarding `Cn1cc(-c2cnc3[nH]cc(-c4cccc(N)c4)c3c2)cn1`, the CLint in data set [1] came to 290 µL/min/mg.

Regarding `Cn1cc(-c2cnc3occ(-c4cccc(C#N)c4)c3c2)cn1`, the CLint in data set [1] is 130 µL/min/mg.

In data set [1], `Cn1cc(-c2cnc3[nH]cc(-c4cncc(C#N)c4)c3c2)cn1` gave a CLint of 150 µL/min/mg.

For `N#Cc1cccc(-c2c[nH]c3ncc(N4CCCCC4)cc23)c1`, the CLint in data set [1] was 300 µL/min/mg.

The record behind these values is ChEMBL document CHEMBL5034006, “Lead Optimization of 3,5-Disubstituted-7-Azaindoles for the Treatment of Human African Trypanosomiasis” (J Med Chem, 2021).
